Shown are actives, neighbours in structure and some others; about 1% of the full set was active somewhere.
proCasp7 act: counter-screen for procaspase-3 activators: activators of human procaspase-7; P55210; recombinant procaspase-7, Ac-DEVD-pNA absorbance 405 nm; D23A/D198A/D206A triple mutant, cannot self-cleave; scale: DMSO 0, 5 µM enzyme 100; activation, % at 8.5 µM; 330,000 tested, 0.093% active;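 active = percent activation above the screen-wide mean plus 3 SD, cut at about 25% in these data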
Target sequence (P55210 whole entry D23A/D198A/D206A): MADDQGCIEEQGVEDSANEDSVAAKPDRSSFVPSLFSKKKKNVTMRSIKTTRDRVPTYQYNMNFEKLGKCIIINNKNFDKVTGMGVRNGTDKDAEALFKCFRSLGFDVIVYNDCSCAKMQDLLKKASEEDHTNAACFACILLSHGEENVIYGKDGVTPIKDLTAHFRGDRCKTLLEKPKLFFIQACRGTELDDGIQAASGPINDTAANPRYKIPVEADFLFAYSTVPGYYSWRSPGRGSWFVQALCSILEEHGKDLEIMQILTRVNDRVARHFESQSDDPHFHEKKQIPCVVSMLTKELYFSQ
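Material: Procaspase-7 triple mutant (PC-7 D3A) | Quantity: 2 µM procaspase-7 mutant as dispensed | Reagent: DEVD-pNA substrate | Times: 1 h preincubation, 2 h reaction | Technique: 405 nm absorbance of p-nitroaniline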
procasp3 activ: activates human procaspase-3. AID 463141. 330,000 tested, 0.11% active. recombinant procaspase-3 D3A, Ac-DEVD-pNA absorbance 405 nm. activation, % at 8.5 µM;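 active = activation above the mean of all tested compounds plus 3 SD, cut at about 21% in these data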
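material = Procaspase-3 D3A mutant | probe or stimulus = Ac-DEVD-pNA | compound = single dose, 8.5 µM nominal compound, 0.8% DMSO | timing = 1 h preincubation, 2 h reaction | measured by = 405 nm absorbance of p-nitroaniline, reads at 0 and 120 min | benchmarks = DMSO-only low control, 5 µM PC-3 D3A high control | repeats = singlicate, each compound tested once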
Fam108B inh: blocks mouse Fam108B hydrolase in RBBP9 counter-screen; recombinant Fam108B, FP-Rh probe fluorescence polarization; inhibition, % at 9.51 µM; 300,000 tested, 0.33% active;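 active = inhibition above the screen mean inhibition plus 3 SD, computed separately per campaign, cut at about 18% in these data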;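 also: inhibitors lower polarization as less probe binds the enzyme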
PME-1 inh: PME-1 (human) inhibition. AID 2130. recombinant PME-1, FP-Rh probe fluorescence polarization. 320,000 tested, 0.53% active. inhibition, % at 5.9 µM;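 active = inhibition above the campaign mean of all compounds plus 3 SD, cut at about 26% in these data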;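 also: competitive labeling of PME-1 active site by serine hydrolase directed probe; inhibitors block probe labeling so polarization falls and inhibition rises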
LYPLA2 inh: blocks human lysophospholipase 2, a PME1 counter-screen. O95372. recombinant LYPLA2, FP-Rh probe fluorescence polarization. inhibition, % at 5.9 µM. 320,000 tested, 0.38% active;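 active = inhibition above the screen-wide mean plus 3 SD, limit set per campaign, cut at about 26% in these data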
LYPLA1 counter: LYPLA1 (human) inhibition in PME1 counter-screen; recombinant LYPLA1, FP-Rh probe fluorescence polarization; 320,000 tested, 0.16% active; O75608; inhibition, % at 5.9 µM;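 active = inhibition above the mean of all tested compounds plus 3 SD, set per campaign, cut at about 14% in these data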;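 also: inhibitors block serine hydrolase probe labeling of LYPLA1 so polarization falls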
Target sequence (O75608 whole entry, looked up): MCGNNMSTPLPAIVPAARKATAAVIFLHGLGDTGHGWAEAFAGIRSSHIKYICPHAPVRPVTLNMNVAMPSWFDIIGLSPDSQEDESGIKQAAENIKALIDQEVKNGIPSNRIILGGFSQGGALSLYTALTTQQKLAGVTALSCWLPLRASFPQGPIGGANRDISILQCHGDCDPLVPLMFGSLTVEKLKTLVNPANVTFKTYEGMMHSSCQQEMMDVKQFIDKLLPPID
Fam108b confirm: confirmation of mouse Fam108b serine hydrolase inhibitors. shares compounds with Fam108B inh. recombinant Fam108b, FP-Rh probe fluorescence polarization. inhibition, % at 9.51 µM. 930 tested, 44% active;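 active = inhibition above a limit from the primary screen, the mean over all compounds plus 3 SD, cut at about 19% in these data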;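 also: inhibitors free the probe so polarization falls as inhibition rises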
Fam108b inh: inhibits mouse Fam108b in gel-based ABPP; shares compounds with Fam108B inh; recombinant Fam108b, fluorophosphonate probe; inhibition, % at 20 µM; 260 tested, 44% active; AID 588649; in the data active = inhibition above about 40%
LYPLA1 conf: LYPLA1 (human) inhibition, confirmation counter-screen; shares compounds with LYPLA1 counter; recombinant LYPLA1, FP-Rh probe fluorescence polarization; inhibition, % at 5.9 µM; 480 tested, 69% active;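 active = mean inhibition across replicates above the hit cutoff set in the primary screen, cut at about 15% in these data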;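 also: loss of FP-Rh probe labeling of LYPLA1 seen as lower polarization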
Hits are given with their value; - = inactive; . = no result shown; + = active, no number.

SMILES	proCasp7 act	procasp3 activ	Fam108B inh	PME-1 inh	LYPLA2 inh	LYPLA1 counter	Fam108b confirm	others
COc1ccc(-c2csc(NC(=O)Nc3ccccc3)n2)cc1	-	-	45	48	-	-	-
COc1cc(/C=N/NC(=O)c2cc3c(ccc4ccccc43)o2)cc(OC)c1O	-	-	27.2	34.3	-	-	20.3
CN(C)c1ccc(/C=C(\C#N)C(=O)NCc2ccco2)cc1	-	-	29	-	-	22	-	LYPLA1 conf=-
COC(=O)C[C@H](NC(=O)Cn1cnc2c(SC)nc(N)nc21)C(=O)OC	-	-	.	.	.	.	.
Nc1ccc(O)cc1	-	-	64.1	49.6	-	-	-
O=C(COC(=O)c1ccc([N+](=O)[O-])s1)Nc1ncc(C(F)(F)F)cc1Cl	-	-	-	-	-	-	.
COc1ccc(NS(=O)(=O)c2ccc3c(c2)[C@H]2C=CC[C@H]2[C@@H](c2ccc(C(=O)O)cc2)N3)cc1	-	-	35	-	-	-	33	Fam108b inh=-
Oc1ccc(C2Nc3cccc4cccc(c34)N2)c(O)c1	-	-	66.7	63.6	-	-	44.5	Fam108b inh=65.0
CC1=CN2C(=N)/C(=C/c3ccc([N+](=O)[O-])o3)C(=O)N=C2S1	-	-	19	33	-	17	-	LYPLA1 conf=-
Cc1cc(C(=O)OCC(=O)NC2CCS(=O)(=O)C2)c2ccccc2n1 (stereo not given)	-	-	-	-	-	-	.
CCc1cc(C(=O)N(CC)CC(=O)Nc2ccc(OC)cc2)sc1C	-	-	.	-	-	-	.
CN1/C(=C\C=C2/C(=O)Oc3ccccc3C2=O)C(C)(C)c2ccccc21	-	-	139	-	-	51	-	LYPLA1 conf=-
Cc1ccc(C2Nc3cccc4cccc(c34)N2)s1	-	-	29.1	-	-	-	-
O=C(NCCc1ccco1)c1cc(COc2cccc(C(F)(F)F)c2)on1	-	-	-	-	-	-	.
CC(=O)N(C)c1ccc(NC(=O)CCN2C(=O)c3ccccc3C2=O)cc1	-	-	-	-	-	-	.
COc1cccc2cc(C(=O)Nc3ccccc3Cl)/c(=N/NS(=O)(=O)c3ccccc3)oc12	-	-	-	-	-	-	.
CCCNC(=O)c1onc(CS(=O)(=O)c2cc(C)cc(C)c2)c1C(=O)NCCC	-	-	.	.	.	.	.
N#Cc1c(N2CCCC(O)C2)nc(N)c2c(N)nc3c(c12)CC(=O)N3C12CC3CC(CC(C3)C1)C2 (stereo not given)	-	-	19	-	-	-	-
Cc1ccc(S(=O)(=O)Nc2ccccc2C(=O)Nc2nc(-c3ccc(F)cc3)cs2)cc1	-	-	24	-	-	-	97	Fam108b inh=65
CCOC(=O)c1nn2c(C(F)(F)F)cc(-c3ccc(OC)cc3)nc2c1Br	-	-	-	-	-	-	.
C/C(=N\NC(N)=S)C1=CCC2C3CC[C@H]4CC(O)CC[C@]4(C)C3CC[C@]12C (stereo not given in full)	-	-	-	-	-	-	.
O=C(COC(=O)c1cccc(OC(F)F)c1)NCC1CCCO1 (stereo not given)	-	-	.	.	.	.	.
Cc1ccc(NCc2ccccc2F)cc1	-	-	18.8	-	-	-	-
COc1ccc(NS(=O)(=O)c2cccc(C(=O)NN=C(C)c3ccco3)c2)cc1	-	-	.	.	.	.	.
Nc1cccc2nsnc12	-	-	-	-	-	-	.
SMILES	proCasp7 act	procasp3 activ	Fam108B inh	PME-1 inh	LYPLA2 inh	LYPLA1 counter	Fam108b confirm	others
CCCc1ccc(C2C3=C(CC(C)(C)CC3=O)NC3=C2C(=O)c2ccccc23)cc1 (stereo not given)	-	-	24	-	-	-	-
COc1ccc(CNC(=O)CN(C(=O)CCC(=O)Nc2ccccn2)c2ccc3c(c2)OCO3)cc1	-	-	-	-	-	-	.
Cc1cccc(-c2nc(Nc3ccc(N4CCOCC4)cc3)c3ccccc3n2)c1	-	-	20	-	-	-	-
COc1ccc(C2Nc3cccc4cccc(c34)N2)cc1Br	-	-	36.6	31.8	-	-	-
COc1ccc(O)c(/C=N/NC(=S)Nc2cccnc2)c1	-	-	-	-	-	-	.
COc1ccc(C2NN=C(c3ccc(C)cc3)S2)cc1 (stereo not given)	-	-	-	-	-	-	.
O=C(O)c1ccccc1N=Nc1c(O)[nH]c2ccc([N+](=O)[O-])cc12	-	-	21	-	-	-	-
COc1cccc(N=C2NC(=O)/C(=C/c3cc([N+](=O)[O-])ccc3O)S2)c1	-	-	19	-	-	17	-	LYPLA1 conf=41
CC(=O)c1cn(CC(=O)Nc2ccccc2F)c2ccccc12	-	-	-	-	-	-	.
CC(=O)c1ccc(OCc2cc(C(=O)N(C)Cc3nc4c(C)cccc4[nH]3)no2)cc1	-	-	-	-	-	-	.
COc1ccc(NC(=O)CSc2ccc3c4c(cccc24)C(=O)c2ccccc2-3)cc1	-	-	-	-	-	-	.
CCOC(=O)Cn1c(=NC(=O)c2cc(-c3cccs3)nc3ccccc23)sc2cc(S(N)(=O)=O)ccc21	-	-	-	-	-	-	.
O=c1cc(O)c2ccc(O)cc2o1	-	-	-	-	-	-	.
C=CCn1c(O)c2ccc(C(=O)N=NC(=O)COc3ccc(OC)cc3)cc2c1O	-	-	-	-	-	-	.
Nc1cc2nsnc2cc1Br	-	-	71	47	87	76	62	Fam108b inh=50;LYPLA1 conf=73
Cc1ccc(S(=O)(=O)/N=C2/NC(=O)/C(=C/c3cc([N+](=O)[O-])ccc3O)S2)cc1	-	-	18.2	-	-	-	21.2
Cc1cccc(OCCC(=O)NNC(=O)c2ccoc2C)c1	-	-	.	-	-	-	.
O=C1c2cccc3c(O)ccc(c23)C(=O)N1Cc1ccccc1	-	-	28	-	31	21	28	LYPLA1 conf=24

Source: PubChem BioAssay
